According to ChEMBL document CHEMBL4049408, “Exploration of 2-((Pyridin-4-ylmethyl)amino)nicotinamide Derivatives as Potent Reversal Agents against P-Glycoprotein-Mediated Multidrug Resistance” (J Med Chem, 2017):
Activity calls are given as the source filed them. No cut-off for these calls is given here.

Legend:
K562 = assay: Cytotoxicity against human K562 cells after 48 hrs by MTT assay; assay type: functional, cell-based; settings: K562, 48 h
Summary of the method: (§1)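 MTT viability in parental K562 and P-gp-overexpressing K562/A02 cells. Compound alone at a concentration series gives the IC50. Mean ± SD of three independent tests.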

K562/A02 [1] = assay: Cytotoxicity against human K562/A02 cells overexpressing P-gp after 48 hrs by MTT assay; assay type: functional, cell-based; settings: K562/A02, 48 h; summary of the method: as §1
[2] = molecular target: T1, ATP-dependent translocase ABCB1 (Homo sapiens, UniProt P08183); assay: Inhibition of ABCB1 ATPase in human ABCB1 membrane fraction assessed as decrease in ATPase activity at 0.5 uM preincubated with compound followed by addition of MgATP measured after 1 hr by luciferase reporter gene assay relative to control; assay type: cell membranes
GES1 = assay: Cytotoxicity against human GES-1 cells after 48 hrs by MTT assay; assay type: cell-based; settings: GES1, 48 h
Summary of the method: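 Survival of GES-1 cells measured across a range of compound concentrations to give the IC50. Mean ± SD of three independent tests.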

[3] = molecular target: T1, ATP-dependent translocase ABCB1; assay: Inhibition of ABCB1 in human K562/A02 cells assessed as potentiation of adriamycin-mediated cytotoxicity by measuring reduction in ADR IC50 at 5 uM preincubated for 24 hrs followed by compound washout for 12 hrs and subsequent addition of adriamycin measured after 48 hrs by MTT assay relative to control; assay type: cell-based
Summary of the method: (§2)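 K562/A02 cells incubated with modulator at 5.0 µM, then washed out. Adriamycin IC50 determined at 0, 6, 12 or 24 h after removal, with an unwashed comparison. Reversal fold = IC50 without inhibitor / IC50 with inhibitor. Mean ± SD of three independent tests.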

[4] = molecular target: T1, ATP-dependent translocase ABCB1; assay: Inhibition of ABCB1 in human K562/A02 cells assessed as potentiation of adriamycin-mediated cytotoxicity by measuring reduction in ADR IC50 at 5 uM preincubated for 24 hrs followed by compound washout for 6 hrs and subsequent addition of adriamycin measured after 48 hrs by MTT assay relative to control; assay type: cell-based; summary of the method: as §2
[5] = molecular target: T1, ATP-dependent translocase ABCB1; assay: Inhibition of ABCB1 in human K562/A02 cells assessed as potentiation of adriamycin-mediated cytotoxicity by measuring reduction in ADR IC50 at 5 uM preincubated for 24 hrs followed by compound washout for 24 hrs and subsequent addition of adriamycin measured after 48 hrs by MTT assay relative to control; assay type: cell-based; summary of the method: as §2
[6] = molecular target: T1, ATP-dependent translocase ABCB1; assay: Inhibition of ABCB1 in human K562/A02 cells assessed as potentiation of adriamycin-mediated cytotoxicity by measuring reduction in ADR IC50 at 5 uM preincubated for 24 hrs followed by compound washout and subsequent addition of adriamycin measured after 48 hrs by MTT assay relative to control; assay type: cell-based
Summary of the method: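 K562/A02 cells incubated with modulator at 5.0 µM, then washed out. Reversal fold = IC50 without inhibitor / IC50 with inhibitor. Mean ± SD of three independent tests.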

K562/A02 [7] = assay: Potentiation of cyclophosphamide-mediated cytotoxicity against human K562/A02 cells at 5 uM after 48 hrs by MTT assay; assay type: functional, cell-based
Summary of the method: (§3)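 K562/A02 cells given daunorubicin, paclitaxel, vinblastine (P-gp substrates) or cyclophosphamide (non-substrate), each with modulator at 5.0 µM; cytotoxicity then measured. Mean ± SD of three independent tests.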

[8] = molecular target: T1, ATP-dependent translocase ABCB1; assay: Inhibition of ABCB1 in human K562/A02 cells assessed as increase in intracellular adriamycin accumulation at 1 uM after 2.5 hrs by spectrofluorimetric analysis; assay type: cell-based
Summary of the method: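 Intracellular adriamycin measured by its autofluorescence using spectrofluorometry after 2.5 h accumulation in K562/A02 cells. Modulator tested at concentrations up to 5.0 µM; parental K562 and untreated K562/A02 cells as comparators. Mean ± SD of three experiments.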

[9] = molecular target: T1, ATP-dependent translocase ABCB1; assay: Inhibition of ABCB1 in human K562/A02 cells assessed as potentiation of vinblastine-mediated cytotoxicity at 5 uM after 48 hrs by MTT assay; assay type: cell-based; summary of the method: as §3
[10] = molecular target: T1, ATP-dependent translocase ABCB1; assay: Inhibition of ABCB1 in human K562/A02 cells assessed as potentiation of paclitaxel-mediated cytotoxicity at 5 uM after 48 hrs by MTT assay; assay type: cell-based; summary of the method: as §3
K562/A02 [11] = assay: Effect on ABCB1 level in human K562/A02 cells at 0.1 to 5 uM after 72 hrs by Western blot analysis; assay type: functional, cell-based
Summary of the method: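 K562/A02 cells exposed to 0.1, 1.0 or 5.0 µmol/L compound for 72 h. ABCB1 detected by western blot; band intensity expressed as a ratio to β-tubulin.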

[12] = Inhibition of CYP3A4 in rat liver microsomes assessed as 6beta-hydroxytestosterone formation at 40 uM using testosterone as substrate by reverse-phase HPLC analysis; assay type: ADME
[13] = molecular target: T1, ATP-dependent translocase ABCB1; assay: Inhibition of ABCB1 in human K562/A02 cells assessed as potentiation of daunorubicin-mediated cytotoxicity at 5 uM after 48 hrs by MTT assay; assay type: cell-based; summary of the method: as §3
K562/A02 [14] = assay: Cytotoxicity against human K562/A02 cells assessed as cell survival at 5 uM after 48 hrs by MTT assay relative to control; assay type: cell-based; settings: k562/a02, 48 h, 5 µM
Summary of the method: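 MTT viability assay in P-gp-overexpressing, ADM-resistant K562/A02 cells, alongside parental K562. […] Values are mean ± SD of three independent tests.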

[15] = Selectivity index, ratio of IC50 for human GES-1 cells to EC50 for inhibition of ABCB1 in human K562/A02 cells assessed as potentiation of adriamycin-induced cytotoxicity by measuring compound concentration required for reduction of ADR IC50
Summary of the method: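 SI = IC50 in GES-1 cells divided by EC50 for reversal of adriamycin resistance in K562/A02 cells.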

[16] = molecular target: T1, ATP-dependent translocase ABCB1; assay: Inhibition of ABCB1 in human K562/A02 cells assessed as increase in intracellular Rh123 accumulation at 5 uM up to 90 mins by flow cytometry; assay type: cell-based; settings: 1.5 h
Summary of the method: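 K562/A02 cells treated with 5.0 µM modulator; Rh123-associated mean fluorescence intensity read by flow cytometry at 5, 10, 25, 30, 60 and 90 min. Untreated cells as negative control. Mean ± SD of three experiments.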

[17] = molecular target: T1, ATP-dependent translocase ABCB1; assay: Substrate activity at ABCB1 ATPase in human ABCB1 membrane fraction assessed as increase in ATPase activity at 0.5 uM preincubated with compound followed by addition of MgATP measured after 1 hr by luciferase reporter gene assay relative to control; assay type: cell membranes
[18] = molecular target: T1, ATP-dependent translocase ABCB1; assay: Substrate activity at ABCB1 ATPase in human ABCB1 membrane fraction assessed as increase in ATPase activity at 5 uM preincubated with compound followed by addition of MgATP measured after 1 hr by luciferase reporter gene assay relative to control; assay type: cell membranes
[19] = molecular target: T1, ATP-dependent translocase ABCB1; assay: Inhibition of ABCB1 in human K562/A02 cells assessed as potentiation of adriamycin-mediated cytotoxicity by measuring reduction in ADR IC50 at 5 uM after 48 hrs by MTT assay relative to control; assay type: cell-based
Summary of the method: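 K562/A02 cells exposed to a series of adriamycin concentrations with modulator at 5.0 µM; 0.1% DMSO as solvent control. IC50 read by MTT. Reversal fold = IC50 without inhibitor / IC50 with inhibitor. Mean ± SD of three independent tests.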

T1 sequence (P08183 whole entry): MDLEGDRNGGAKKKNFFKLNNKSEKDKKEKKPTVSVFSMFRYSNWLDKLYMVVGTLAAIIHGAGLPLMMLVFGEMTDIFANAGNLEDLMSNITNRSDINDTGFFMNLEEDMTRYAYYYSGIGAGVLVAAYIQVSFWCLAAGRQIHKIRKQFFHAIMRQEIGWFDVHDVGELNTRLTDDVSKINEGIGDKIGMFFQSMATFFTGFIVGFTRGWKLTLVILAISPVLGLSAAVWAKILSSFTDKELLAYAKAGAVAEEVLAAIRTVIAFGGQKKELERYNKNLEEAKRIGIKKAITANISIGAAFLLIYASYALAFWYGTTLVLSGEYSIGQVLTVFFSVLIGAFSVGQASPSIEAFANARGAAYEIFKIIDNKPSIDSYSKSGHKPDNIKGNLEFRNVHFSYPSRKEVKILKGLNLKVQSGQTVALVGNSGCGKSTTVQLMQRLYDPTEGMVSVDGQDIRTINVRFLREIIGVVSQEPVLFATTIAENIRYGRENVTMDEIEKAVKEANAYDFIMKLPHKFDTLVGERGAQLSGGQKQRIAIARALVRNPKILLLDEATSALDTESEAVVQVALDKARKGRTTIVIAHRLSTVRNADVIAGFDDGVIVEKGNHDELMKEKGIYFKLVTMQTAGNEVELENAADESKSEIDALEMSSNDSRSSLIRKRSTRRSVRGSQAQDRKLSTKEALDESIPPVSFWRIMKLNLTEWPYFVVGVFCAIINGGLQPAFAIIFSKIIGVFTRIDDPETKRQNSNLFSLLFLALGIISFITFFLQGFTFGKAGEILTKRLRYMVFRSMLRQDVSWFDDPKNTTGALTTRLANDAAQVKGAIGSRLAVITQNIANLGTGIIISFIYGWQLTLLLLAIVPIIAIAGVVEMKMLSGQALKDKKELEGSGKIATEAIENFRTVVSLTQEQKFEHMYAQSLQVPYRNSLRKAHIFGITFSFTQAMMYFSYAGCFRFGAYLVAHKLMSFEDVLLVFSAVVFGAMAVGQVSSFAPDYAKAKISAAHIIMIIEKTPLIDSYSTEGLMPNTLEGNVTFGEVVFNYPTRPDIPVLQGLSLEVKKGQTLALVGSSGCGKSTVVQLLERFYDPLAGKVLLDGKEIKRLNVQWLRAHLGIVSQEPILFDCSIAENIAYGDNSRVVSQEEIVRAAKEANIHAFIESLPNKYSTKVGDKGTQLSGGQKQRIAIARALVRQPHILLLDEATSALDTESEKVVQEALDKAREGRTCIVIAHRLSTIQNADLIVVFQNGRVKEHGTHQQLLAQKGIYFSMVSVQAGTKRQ

| SMILES | IC50 (K562) [µM] | IC50 (K562/A02 [1]) [µM] | fold change (FC) [3] | fold change (FC) [4] | fold change (FC) [5] | fold change (FC) [6] | inhibition (INH) [8] | inhibition (INH) [16] | other results |
| --- | --- | --- | --- | --- | --- | --- | --- | --- | --- |
| COc1cc2c(cc1OC)CN(CCc1ccc(NC(=O)c3cccnc3NCc3ccncc3)cc1)CC2 | 55.4 | 74.9 | 14.54 | 20.03 | 7.84 | 27.98 | Active | Active | inhibition (INH) [2]: Active; IC50 (GES1): > 100 µM; Activity (K562/A02 [7]): inactive; inhibition (INH) [9]: Active; inhibition (INH) [10]: Active; Activity (K562/A02 [11]): inactive; inhibition (INH) [12]: Not Active; inhibition (INH) [13]: Active; Activity (K562/A02 [14]): Non-Toxic; Ratio IC50/EC50 [15]: >836.1 |
| N#CC1(c2ccc(NC(=O)c3cccnc3NCc3ccncc3)cc2)CCCC1 [RIVOCERANIB] | 14.9 to 15.9 | 19.8 to 20.8 | 3.97 | 6.12 | 2.46 | 7.35 | Active | Active | fold change (FC) [17]: 1.41; fold change (FC) [18]: 2.68; fold change (FC) [19]: 8.63 to 8.71 |
